# Reference: article PMC8247328 (British Journal of Clinical Pharmacology, 2020)
# Where a SMILES comes first, the peptide text is derived from it. [ ]: non-standard residue; d: D form.
# What was measured:
# Format in all cases: in vivo, human
# [1] = tested on: patients with early stage HD; test: Safety: treatment-emergent adverse events, laboratory, vital signs, ECG
# Procedure, shortened: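 The trial was randomized and placebo-controlled in early HD. Part 1 gave 5, 15 or 25 mg subcutaneously once daily for 7 days (6 active, 2 placebo per cohort). Part 2 re-randomized patients 12:12 to 28 days. Adverse events, vitals, laboratory, ECG and physical examination were recorded on clinic days and at home visits (days 7, 14, 21 in Part 2). Plasma histamine was sampled 15 and 30 min post-dose.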
# [2] = Plasma pharmacokinetics of SBT-020
# Procedure, shortened: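 Dosing was subcutaneous once daily. In Part 1, 24-h plasma profiles were taken on day 1 and at steady state (day 7); Part 2 used steady-state troughs only. Plasma aliquots were spiked with 5% aqueous formic acid, and active-arm samples were assayed by validated LC-MS (LLOQ 2.5 ng/mL). Noncompartmental analysis set pre-Cmax values below LLOQ to zero and excluded post-Cmax ones.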
# [3] = tested on: mitochondrial function in calf muscle; test: Dynamic 31P-MRS of calf skeletal muscle
# Procedure, shortened: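 Calf muscle was scanned by dynamic 31P-MRS at 7 T with a surface coil and an MRI-compatible pedal ergometer, before, during and after exercise (pulse-acquire, 2-s resolution, flip 45°, 1 average). Pi, PCr and ATP peaks were integrated. τPCr came from a monoexponential fit, and pH from the PCr–Pi frequency difference. Scans were repeated after a 10-min break if end-exercise pH was <6.8. Outliers deviating >5% (up to 10%) were removed. Timing: screening and day 7 (Part 1), day −1 and day 27 (Part 2), 1.5 h post-dose. Analysis was ANCOVA; the posthoc split used the pre-dose median.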
# [4] = tested on: mitochondrial function in the visual cortex; test: 31P-MRS of the visual cortex before, during and after visual stimulation; details: Part 2, 25 mg s.c. once daily 28 d
# Procedure, shortened: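 At 3 T, a 6-cm 31P transmit/receive surface coil was placed over the visual cortex, positioned using a 10-mm water sphere on 1H images. Adiabatic pulse-acquire (TR 2 s, flip 90°) FIDs were collected for 4 min at rest (128 averages), 8 min during visual activation (256) and 8 min after (256). Time-domain fitting with prior knowledge gave PCr/ATP, Pi/PCr, Pi/ATP and pH. Scans ran on day −1 and 1.5 h post-dose on day 27; mixed-model ANCOVA used baseline as covariate.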
# [5] = Part 1, 5 mg s.c. once daily 7 d, n=6, day 7
# [6] = Part 1, 15 mg s.c. once daily 7 d, n=6, day 7
# [7] = Part 1, 25 mg s.c. once daily 7 d, ANCOVA
# [8] = Part 1, 25 mg s.c. once daily 7 d, n=6, day 7
# [9] = Part 2, 25 mg s.c. once daily 28 d, ANCOVA
# [10] = Part 2, 25 mg s.c. once daily 28 d, n=11, day 27
smiles,measurement,setting,value
"N=C(N)NCCC[C@@H](NC(=O)[C@@H](N)Cc1ccccc1)C(=O)N[C@@H](Cc1ccccc1)C(=O)N[C@@H](CCCCN)C(N)=O [SBT‐020, H‐Phe‐D‐Arg‐Phe‐Lys‐NH2] (H-F[dR]FK-NH2)",Overall safety,"[1]; 5, 15, 25 mg s.c. once daily 7 d and 25 mg 28 d",safe in all dose levels
same,Plasma histamine levels,[1]; 15 and 30 minutes after administration,not elevated
same,Severity of injection site reactions,"[1]; Parts 1 and 2, developed within a few minutes of dosing, resolved within the hour",mild
same,Exposure higher between day 1 and day 7,"[2]; Part 1, 25‐mg dose cohort",approximately 10%
same,Accumulation,"[2]; Part 2, weekly trough samples, 28 days of daily 25 mg s.c.",did not accumulate
same,Median percentage of extrapolated AUC,"[2]; Part 1 day 7, 15‐mg cohort",less than 2%
same,Apparent elimination half‐life,"[2]; Part 1 day 7, 15‐mg cohort, mean",3.94 h
same,Median percentage of extrapolated AUC,"[2]; Part 1 day 7, 25‐mg cohort",less than 2%
same,Tmax,"[2]; human, plasma, sc",~1 h
same,Dose proportionality of exposure,[2]; once daily subcutaneous administration,dose‐proportional exposure
same,"τPCr with 31P‐MRS, contrast vs placebo (95% CI)","[3]; Part 1, 5 mg s.c. once daily 7 d, ANCOVA","6.505 (−3.4601, 16.4696) P = .1844 s"
same,"PCr/ATP resting phase 31P‐MRS scan, LS mean",[3]; [5],3.7838
same,"PCr/pi resting phase 31P‐MRS scan, LS mean",[3]; [5],9.9289
same,"τPCr with 31P‐MRS, LS mean","[3]; Part 1, 5 mg s.c. once daily 7 d, n=6, day 7, 1.5 h post dose",40.9016 s
same,"τPCr with 31P‐MRS, contrast vs placebo (95% CI)","[3]; Part 1, 15 mg s.c. once daily 7 d, ANCOVA","8.807 (−1.0294, 18.6436) P = .0757 s"
same,"PCr/ATP resting phase 31P‐MRS scan, LS mean",[3]; [6],3.8400
same,"PCr/pi resting phase 31P‐MRS scan, LS mean",[3]; [6],11.5607
same,"τPCr with 31P‐MRS, LS mean","[3]; Part 1, 15 mg s.c. once daily 7 d, n=6, day 7, 1.5 h post dose",43.2040 s
same,"PCr/pi resting phase 31P‐MRS scan, contrast vs placebo (95% CI)",[3]; [7],"0.7604 (−1.0773, 2.598) P = .3948"
same,"τPCr with 31P‐MRS, contrast vs placebo (95% CI)",[3]; [7],"5.477 (−5.5072, 16.4620) P = .3047 s"
same,"PCr/ATP resting phase 31P‐MRS scan, LS mean",[3]; [8],3.8510
same,"PCr/pi resting phase 31P‐MRS scan, LS mean",[3]; [8],11.2289
same,"τPCr with 31P‐MRS, LS mean","[3]; Part 1, 25 mg s.c. once daily 7 d, n=6, day 7, 1.5 h post dose",39.8743 s
same,Mean τPCr after 7 days of treatment,"[3]; Part 1, 5‐mg cohort, baseline mean 41.9",42.5 s
same,Mean τPCr after 7 days of treatment,"[3]; Part 1, 15‐mg cohort, baseline mean 40.0",43.1 s
same,Mean τPCr after 7 days of treatment,"[3]; Part 1, 25‐g cohort (so in the source), baseline mean 39.2",38.8 s
same,"Effect on τPCr, ∆Ψm and percentage of dysfunctional PBMCs","[3]; Part 1, after 7 days of treatment, 5, 15, 25 mg",No overall or dose‐related effects
same,"PCr/ATP resting phase 31P‐MRS scan, contrast vs placebo (95% CI)",[3]; [9],"−.07 (−0.3, 0.2) P = .54"
same,"PCr/pi resting phase 31P‐MRS scan, contrast vs placebo (95% CI)",[3]; [9],"0.1 (−2.0, 2.1) P = .94"
same,"τPCr with 31P‐MRS, contrast vs placebo (95% CI)",[3]; [9],"2.8 (−9.3, 15.0) P = .63 sec"
same,"PCr/ATP resting phase 31P‐MRS scan, LS mean",[3]; [10],3.7
same,"PCr/pi resting phase 31P‐MRS scan, LS mean",[3]; [10],10.2
same,"τPCr with 31P‐MRS, LS mean","[3]; Part 2, 25 mg s.c. once daily 28 d, n=11, day 27, 1.5 h post dose",40.8 s
same,"Change of τPCr, posthoc","[3]; Part 2, active, high mitochondrial function group (τPCr of < 42.4 s)",did not decrease
same,"Effect on τPCr, ∆Ψm and percentage of dysfunctional PBMCs","[3]; Part 2, after 28 days of treatment, 25 mg",No overall effects
same,Effect on brain mitochondrial function compared to placebo,[4],No overall statistically significant effect
same,"PCr/ATP after visual stimulation (central 31P‐MRS), contrast vs placebo (95% CI)",[4]; ANCOVA,"−0.02 (−0.1, 0.05) P = .57"
same,"Pi/ATP after visual stimulation (central 31P‐MRS), contrast vs placebo (95% CI)",[4]; ANCOVA,"0.0073 (−0.0270, 0.0415) P = .6613"
same,"Pi/ATP before visual stimulation (central 31P‐MRS), contrast vs placebo (95% CI)",[4]; ANCOVA,"−0.002 (−0.02, 0.02) P = .80"
same,"Pi/ATP during visual stimulation (central 31P‐MRS), contrast vs placebo (95% CI)",[4]; ANCOVA,"−0.004 (−0.02, 0.01) P = .57"
same,"Pi/PCr after visual stimulation (central 31P‐MRS), contrast vs placebo (95% CI)",[4]; ANCOVA,"0.02 (−0.02, 0.06) P = .32"
same,"Pi/PCr before visual stimulation (central 31P‐MRS), contrast vs placebo (95% CI)",[4]; ANCOVA,"0.0007 (−0.02, 0.02) P = .93"
same,"Pi/PCr during visual stimulation (central 31P‐MRS), contrast vs placebo (95% CI)",[4]; ANCOVA,"0.004 (−0.03, 0.03) P = .81"
